Reference: ChEMBL document CHEMBL1139237, “Identification of inhibitors of N5-carboxyaminoimidazole ribonucleotide synthetase by high-throughput screening” (Bioorg Med Chem, 2009)
Calls of active or inactive are those of the source. The rule behind the calls is not given here.

Legend:
[1] = Inhibition of Escherichia coli N5-CAIR synthetase by phosphate assay
Procedure, shortened: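 E. coli enzyme in 50 mM HEPES pH 7.5, 20 mM KCl, 6.0 mM MgCl2, 100 μM ATP, diluted saturated NaHCO3. Compound at eight concentrations, 0.78–100 μM, with 50 μM AIR added, run 5 min at room temperature. Quenched with malachite green reagent, A600 read after at least 15 min. IC50 taken from Hill fit between enzyme + AIR and no-AIR controls.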

[2] = Inhibition of Escherichia coli N5-CAIR synthetase using variable amount of aminoimidazole ribonucleotide and fixed ATP by ATPase assay
Procedure, shortened: (§1)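 PK/LDH-coupled assay at 37 °C in HEPES pH 7.5, KCl, MgCl2, 0.2 mM NADH, 2.0 mM PEP, 1.0 mM NaHCO3. ATP fixed at 1.1 mM and AIR varied 5–250 μM. Inhibitor at 0–50 μM added with AIR to start the reaction. NADH loss read at 340 nm, initial rate over the first 2 min. Mode from Lineweaver-Burk plots, Ki from slope replots.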

[3] = target: T1, Bifunctional phosphoribosylaminoimidazole carboxylase/phosphoribosylaminoimidazole succinocarboxamide synthetase (Homo sapiens) (UniProt P22234); assay: Inhibition of human AIR carboxylase: SAICAR synthetase at 200 uM by coupled assay
T1 sequence (whole entry): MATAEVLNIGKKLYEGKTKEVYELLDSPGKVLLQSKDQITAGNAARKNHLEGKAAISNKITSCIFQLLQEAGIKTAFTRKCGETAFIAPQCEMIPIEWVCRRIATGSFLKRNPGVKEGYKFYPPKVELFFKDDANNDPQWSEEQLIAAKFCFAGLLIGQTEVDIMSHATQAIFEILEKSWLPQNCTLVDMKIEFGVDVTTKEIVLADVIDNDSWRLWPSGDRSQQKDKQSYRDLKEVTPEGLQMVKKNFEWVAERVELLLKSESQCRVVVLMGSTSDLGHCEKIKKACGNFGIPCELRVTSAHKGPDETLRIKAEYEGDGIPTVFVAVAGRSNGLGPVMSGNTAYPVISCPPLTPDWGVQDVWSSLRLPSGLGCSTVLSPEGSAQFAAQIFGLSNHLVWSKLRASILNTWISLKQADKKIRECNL
Procedure, shortened: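 Human bifunctional AIR carboxylase:SAICAR synthetase (>95% pure by SDS-PAGE); both activities measured together by coupled assay, as described for the chicken enzyme; compounds at 200 μM.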

[4] = Inhibition of Escherichia coli N5-CAIR synthetase using variable amount of ATP and fixed aminoimidazole ribonucleotide by ATPase assay
Procedure, shortened: as §1, with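 “NaHCO3. AIR” for “NaHCO3. ATP”, “at 100 μM” for “at 1.1 mM”, “and ATP” for “and AIR”, “loss followed” for “loss read”, “initial velocity” for “initial rate”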

[5] = Inhibition of Escherichia coli N5-CAIR synthetase using variable amounts of 5-aminoimidazole ribonucleotide or ATP by ATPase assay
Procedure, shortened: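 E. coli enzyme (168 ng) in 1 mL cuvette, 50 mM HEPES pH 7.5, 20 mM KCl, 6.0 mM MgCl2, 1.0 mM NaHCO3, PK/LDH coupling (0.2 mM NADH, 2.0 mM PEP, 4 U PK, 17 U LDH). Preincubated with ATP 3 min at 37 °C. ATP fixed 1.1 mM with AIR 5–250 μM, or AIR fixed 100 μM with ATP 5–250 μM. Start with AIR plus inhibitor (0–50 μM); A340 read at 37 °C.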

[6] = Chemical stability in aqueous solution assessed as compound decomposition after 45 mins; assay type: physicochemical; conditions: buffer, 0.75 h
[7] = Chemical stability in aqueous solution assessed as compound decomposition after 30 mins; assay type: physicochemical; conditions: buffer, 0.5 h

Row | Structure (SMILES) | IC50 [1] [µM] | further results
1 | COc1cc(C(F)(F)F)c(C(=O)NC2(O)C(=O)c3ccccc3C2=O)cn1 | 17 | –
2 | CN1CCN(CN2C(=O)C(=O)c3ccccc32)CC1 | 37 | –
3 | Cc1cc2nc3c(=O)[nH]c(=O)nc-3n(C[C@H](O)[C@H](O)[C@H](O)CO)c2cc1C | 20 | Ki [2]: 81 µM; Activity [3]: inactive; Ki [4]: 122 µM
4 | Cc1nc(NC2(O)C(=O)c3ccccc3C2=O)cs1 | 5.6 | Ki [5]: Not Active; Stability [6]: Unstable
5 | O=C1C(=O)N(CN2CCN(CN3C(=O)C(=O)c4ccccc43)C2)c2ccccc21 | 69 | –
6 | COc1cscc1C(=O)NC1(O)C(=O)c2ccccc2C1=O | 17 | –
7 | Cc1cc(NC2(O)C(=O)c3ccccc3C2=O)n(C)n1 | 7.8 | –
8 | O=C1Nc2ccc(OC(F)(F)F)cc2C1=O | 19 | –
9 | CCOC(=O)c1noc(C)c1-c1csc(CS(=O)(=O)c2ccc(Cl)cc2)n1 | 10 | Ki [2]: 62 µM; Activity [3]: inactive; Ki [4]: 43 µM
10 | Cc1nonc1NC1(O)C(=O)c2ccccc2C1=O | 2.3 | Stability [7]: Unstable; Ki [5]: Not Active
11 | O=C(NC1(O)C(=O)c2ccccc2C1=O)c1cccc2c1-c1ccccc1C2=O | 8.7 | –
12 | CCN(CC)C(=O)CN1C(=O)C(=O)c2ccccc21 | 10.5 | Ki [2]: 29 µM; Activity [3]: inactive; Ki [4]: 40 µM
13 | CCOC(=O)C1CCN(CN2C(=O)C(=O)c3ccccc32)CC1 | 22 | –
14 | O=C1C(=O)N(CN2CCOCC2)c2ccc(Br)cc21 | 23 | –
